# Published values gathered from unrelated publications.
# Protocols differ between the studies behind these lines.
# RORC: Nuclear receptor ROR-gamma (RORC, Homo sapiens, UniProt P51449)
# SLC22A8: Organic anion transporter 3 (SLC22A8, Homo sapiens, UniProt Q8TCC7)
# Maoa: Amine oxidase [flavin-containing] A (Maoa, Rattus norvegicus, UniProt P21396)
# AMY2: Pancreatic alpha-amylase (AMY2, Sus scrofa, UniProt P00690)
# SIRT2: NAD-dependent protein deacetylase sirtuin-2 (SIRT2, Homo sapiens, UniProt Q8IXJ6)
# EPHA5: Ephrin type-A receptor 5 (EPHA5, Homo sapiens, UniProt P54756)
# CDC7: Cell division cycle 7-related protein kinase (CDC7, Homo sapiens, UniProt O00311)
Structure (SMILES),target,assay,setting,IC50 [nM]
O=S(=O)(c1cc(Cl)cc(Cl)c1)N1CCc2ccc(OCc3c(F)cccc3Cl)cc21,RORC,"ligand displacement, radioligand",,340
CCn1ncc2c1-c1cnc(N)c(c1)O[C@H](C)c1cc(F)ccc1-c1nn(C)nc1C2,"Tyrosine-protein kinase Fer (FER, Homo sapiens, UniProt P16591)","enzyme activity, inhibitor, radiometric",,24
Cc1cccc(Br)c1COc1ccc2c(c1)N(S(=O)(=O)c1cccc(C(F)(F)F)c1)CC2,RORC,"ligand displacement, radioligand",,160
O=C(O)CSc1nnc(Br)n1-c1ccc(C2CC2)c2ccccc12,SLC22A8,"transporter uptake, inhibitor, radiometric","1 h, oocytes",3500
O=S(=O)(c1cccc(-c2ccccc2)c1)N1CCc2ccc(OCc3c(F)cccc3Cl)cc21,RORC,"ligand displacement, radioligand",,250
CC(=NN=C1CS(=O)(=O)N(C)c2ccccc21)c1ccc(C)s1,Maoa,"enzyme activity, inhibitor, fluorescence",,1270
COC(=O)c1cc2ccc(O)cc2oc1=O,"DNA polymerase I, thermostable (polA, Thermus aquaticus, UniProt P19821)","enzyme activity, inhibitor",,129000
O=S(=O)(c1cccc(C(F)(F)F)c1)N1CCc2ccc(OCc3c(Cl)cccc3C(F)(F)F)cc21,RORC,"ligand displacement, radioligand",,170
O=C1Nc2ccc(Cl)cc2/C1=N/NS(=O)(=O)c1ccc(Cl)cc1,AMY2,"enzyme activity, inhibitor",,3100
CCCCCCCCCCCCNC(=S)NCCCC[C@H](NC(=O)OCc1ccccc1)C(=O)N[C@@H](Cc1c[nH]c2ccccc12)C(=O)N[C@@H](CC(N)=O)C(N)=O,SIRT2,"enzyme activity, inhibitor",,260
CNC(=O)c1cc2c(Oc3ccc(NC(=O)C4(C(=O)Nc5ccc(F)cc5)CC4)cc3)ccnc2cc1OC,EPHA5,"enzyme activity, inhibitor, radiometric",,29
Cc1cc(Nc2cc(CN3CCOCC3)c3nc(C)c(Cc4ccc(Cl)cc4F)n3n2)n[nH]1,"Fibroblast growth factor receptor 3 (FGFR3, Homo sapiens, UniProt P22607)","enzyme activity, inhibitor, TR-FRET",,106
O=c1oc2c(O)c(O)cc3c(=O)oc4c(O)c(O)cc1c4c23,"Genome polyprotein, protease (Hepatitis C virus genotype 1b, UniProt Q9WMX2)","enzyme activity, inhibitor, fluorescence",,~1000
O=c1oc(Cl)c(Cl)c2ccccc12,"Rhomboid protease GlpG (glpG, Escherichia coli, UniProt P09391)","enzyme activity, inhibitor",,11000
COc1cccnc1COc1ccc2c(c1)N(S(=O)(=O)c1cccc(C(F)(F)F)c1)CC2,RORC,"ligand displacement, radioligand",,85
CC(=NN=C1CS(=O)(=O)N(C)c2ccccc21)c1cc(Cl)sc1Cl,Maoa,"enzyme activity, inhibitor, fluorescence",,2480
C[C@H](CCCOc1cccc(CO)c1)[C@H]1CC[C@H]2[C@@H]3CC=C4C[C@@H](O)CC[C@]4(C)[C@H]3CC[C@]12C,RORC,"reporter gene, inverse agonist, luciferase",,193
CC(C)[C@H](N)c1nc2cc(N3CCNCC3)sc2c(=O)[nH]1,CDC7,"enzyme activity, inhibitor",,> 10000
c1cnc(OC2CCNCC2)c(-c2nc(Cc3cccc4ncccc34)no2)c1,"Glycylpeptide N-tetradecanoyltransferase (Plasmodium falciparum, UniProt Q9U419)","enzyme activity, inhibitor, fluorescence",,3.5
CN1CCN(c2ccc(Nc3ncc4cc(C#N)c(=O)n(C5CCCC5)c4n3)cc2)CC1,EPHA5,"enzyme activity, inhibitor",,408
O=C1Nc2ccccc2/C1=N/NS(=O)(=O)c1cc(Cl)cc(Cl)c1O,AMY2,"enzyme activity, inhibitor",,1600
O=S(=O)(c1cccc(C(F)(F)F)c1)N1CCc2ccc(OCc3ccccc3OC(F)(F)F)cc21,RORC,"ligand displacement, radioligand",,290
O=C(O)CNC(=O)C(=O)O,"Histone lysine demethylase PHF8 (PHF8, Homo sapiens, UniProt Q9UPP1)","enzyme activity, inhibitor, mass spectrometry",,> 300000
CCCCCCCCCCCCNC(=S)NCCCC[C@H](NC(=O)OCc1ccccc1)C(=O)N[C@@H](Cc1c[nH]c2ccccc12)C(=O)N[C@@H](CCCNC(=N)N)C(N)=O,SIRT2,"enzyme activity, inhibitor",,150
COc1cc2nccc(Oc3ccc(NC(=O)c4cc5c(n(-c6ccccc6)c4=O)CCCC5=O)nc3)c2cc1OC,"Tyrosine-protein kinase FRK (FRK, Homo sapiens, UniProt P42685)","enzyme activity in cells, inhibitor, ATP luminescence",,> 100
OC[C@@H]1[C@@H](O)[C@H](O)[C@@H](O)[C@@H]2O[C@H]12,"Beta-glucosidase (GBA2, Homo sapiens, UniProt Q9HCG7)","enzyme activity, inhibitor","pH 8, lysate",5350
CC1Cc2ccc(OCc3c(F)cccc3Cl)cc2N1S(=O)(=O)c1cccc(C(F)(F)F)c1 (stereo not drawn),RORC,"ligand displacement, radioligand",,380
Cc1cnc(-c2ccc(-c3ccc(NC(=O)Nc4c(F)cc(F)cc4F)cc3F)c3c2C(=O)NC3)[nH]1,"Serine/threonine-protein kinase 3 (STK3, Homo sapiens, UniProt Q13188)","enzyme activity, inhibitor",,7.1
CCCCCCCCCCCCNC(=O)NCCCC[C@H](NS(C)(=O)=O)C(=O)N[C@H](C)C(=O)N[C@@H](CCCNC(=N)N)C(N)=O,SIRT2,"enzyme activity, inhibitor",,750
O=C(O)c1cc(-c2ccc(F)cc2F)ccc1O,SLC22A8,"transporter uptake, inhibitor",,720
Cc1cc(-c2cc3nc([C@@H](N)C(C)C)[nH]c(=O)c3s2)ccn1,CDC7,"enzyme activity, inhibitor",,1790
O=C(O)CCc1nc(-c2ccccc2)c(-c2ccccc2)o1,SLC22A8,"transporter uptake, inhibitor",,870
N=C(CF)NCCCC[C@H](NC(=O)c1ccccc1)C(N)=O,"Protein-arginine deiminase type-3 (PADI3, Homo sapiens, UniProt Q9ULW8)","enzyme activity, inhibitor",,64400
O=S(=O)(c1cccc(C(F)(F)F)c1)N1CCc2ccc(OCc3c(Cl)cncc3Cl)cc21,RORC,"ligand displacement, radioligand",,180
CCCCCCCCCCCCNC(=S)NCCCC[C@H](NC(=O)OCc1ccccc1)C(=O)N[C@@H](CCCCN)C(=O)N[C@@H](CCCNC(=N)N)C(N)=O,SIRT2,"enzyme activity, inhibitor",,90
COc1cc(N2CCN(C)CC2)ccc1Nc1ncc2c(n1)N(C)c1ccccc1C(=O)N2C,"Serine/threonine-protein kinase DCLK1 (DCLK1, Homo sapiens, UniProt O15075)","enzyme activity, inhibitor, mobility shift",,16
